Measurements from ChEMBL document CHEMBL3875159, “High-affinity small molecular blockers of mixed lineage leukemia 1 (MLL1)-WDR5 interaction inhibit MLL1 complex H3K4 methyltransferase activity” (Eur J Med Chem, 2016).

What was measured:
[1] = Antiproliferative activity against human MV4-11 cells harboring MLL-AF4 fusion protein after 72 hrs by CCK8 assay; type: functional, cell-based; conditions: MV4-11, 72 h
[2] = biological target: T1, WD repeat-containing protein 5 (Homo sapiens, UniProt P61964); assay: Inhibition of 10mer-Thr-FAM probe binding to human WDR5 after 2 hrs by fluorescence polarization assay
[3] = Growth inhibition of human K562 cells after 7 days by MTS assay; type: functional, cell-based; conditions: K562, 168 h
In short: (§1)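 Proliferation assay in leukaemia cell lines with or without an MLL fusion. MV4-11 (MLL-AF4) gives an IC50 from concentration–response. K562 carries no MLL fusion protein; compounds are tested at a single 35 μM, reported as % remaining growth activity (IC50 where determined).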

[4] = Antiproliferative activity against human MV4-11 cells harboring MLL-AF4 fusion protein by CellTiter-Glo assay; type: functional, cell-based; in short: as §1
[5] = biological target: MLL1/ASH2L/RBBP5/WDR5 complex (Homo sapiens, UniProt P61964+Q03164+Q15291+Q9UBL3); assay: Inhibition of recombinant MLL1/ASH2L/RBBP5/WDR5 complex histone methyltransferase activity (unknown origin) by AlphaScreen assay; type: protein-complex assay
[6] = biological target: T1, WD repeat-containing protein 5; assay: Binding affinity to human WDR5 by isothermal titration calorimetry

Compound: Cc1c(F)c(N)cc(C(=O)Nc2cc(-c3ccc(NC(=O)C(C)NC(=O)OC(C)(C)C)cc3)ccc2N2CCN(C)CC2)c1Cl (configuration not stated)
- IC50 [1]: 4.3 µM
- IC50 [2]: 0.0779 µM

Compound: Cc1c(F)c([N+](=O)[O-])cc(C(=O)Nc2cc(-c3ccncc3)ccc2N2CCN(C)CC2)c1Cl
- IC50 [2]: 0.0771 µM

Compound: CN1CCN(c2ccc(-c3ccc([N+](=O)[O-])cc3)cc2NC(=O)c2ccc(F)c([N+](=O)[O-])c2)CC1
- IC50 [2]: 1.09 µM

Compound: Cc1c(F)c(N)cc(C(=O)Nc2cc(-c3ccncc3)ccc2N2CCN(C)CC2)c1Cl
- IC50 [2]: 0.0182 µM

Compound: CN1CCN(c2ccc(-c3ccc(N)cc3)cc2NC(=O)c2ccc(F)c(N)c2)CC1
- IC50 [2]: 13.6 µM

Compound: CC(=O)Nc1ccc(-c2ccc(N3CCN(C)CC3)c(NC(=O)c3cc(N)c(F)c(C)c3Cl)c2)cc1
- IC50 [1]: 12.5 µM
- IC50 [2]: 0.0701 µM

Compound: COC(=O)c1ccc(-c2ccc(N3CCN(C)CC3)c(NC(=O)c3cc([N+](=O)[O-])c(F)c(C)c3Cl)c2)cc1
- IC50 [2]: 0.0925 µM

Compound: CCC(CC)(NC(=O)C(C)C)C(=O)N[C@@H](CCCNC(=N)N)C(=O)NC1(C(=O)NC(c2ccc(F)cc2)c2ccc(F)cc2)CCCC1
- IC50 [3]: 37.8 µM
- IC50 [4]: 25 µM

Compound: CC(=O)Nc1cc(C(=O)Nc2cc(-c3ccncc3)ccc2N2CCN(C)CC2)c(Cl)c(C)c1F
- IC50 [2]: 1.36 µM

Compound: COc1ccc(N2CCN(c3ccc([N+](=O)[O-])cc3NC(=O)c3ccc(F)c(C)c3Cl)CC2)cc1
- IC50 [2]: > 20 µM

Compound: Cc1c(F)ccc(C(=O)Nc2cc([N+](=O)[O-])ccc2N2CCN(Cc3ccccc3)CC2)c1Cl
- IC50 [2]: > 20 µM

Compound: Cc1c(F)ccc(C(=O)Nc2cc([N+](=O)[O-])ccc2NCCCn2ccnc2)c1Cl
- IC50 [2]: > 20 µM

Compound: CC(=O)Nc1cc(C(=O)Nc2cc(-c3ccc([N+](=O)[O-])cc3)ccc2N2CCN(C)CC2)c(Cl)c(C)c1F
- IC50 [2]: > 20 µM

Compound: Cc1c(F)ccc(C(=O)Nc2cc([N+](=O)[O-])ccc2NCCN)c1Cl
- IC50 [2]: > 20 µM

Compound: Cc1c(F)ccc(C(=O)Nc2cc([N+](=O)[O-])ccc2N2CCN(c3ccc(F)cc3)CC2)c1Cl
- IC50 [2]: > 20 µM

Compound: Cc1c(F)c(N)cc(C(=O)Nc2cc(-c3ccc(NC(=O)CC(C)C)cc3)ccc2N2CCN(C)CC2)c1Cl
- IC50 [1]: 3.9 µM
- IC50 [2]: 0.105 µM

Compound: Cc1c(F)c(N)cc(C(=O)Nc2cc(-c3ccc(NC(=O)c4ccccc4)cc3)ccc2N2CCN(C)CC2)c1Cl
- IC50 [1]: 5.4 µM
- IC50 [2]: 0.422 µM

Compound: Cc1c(F)c(N)cc(C(=O)Nc2cc(-c3ccc(NC(=O)CCNC(=O)OC(C)(C)C)cc3)ccc2N2CCN(C)CC2)c1Cl
- IC50 [1]: 4.6 µM
- IC50 [2]: 0.102 µM

Compound: Cc1c(F)c(N)cc(C(=O)Nc2cc(-c3ccc(NC(=O)C4CCNCC4)cc3)ccc2N2CCN(C)CC2)c1Cl
- IC50 [1]: 9.2 µM
- IC50 [5]: 0.3 µM
- Kd [6]: 0.0075 µM
